Laboratory results: ChEMBL document CHEMBL1147105, “In vitro and in vivo activities of PD 0305970 and PD 0326448, new bacterial gyrase/topoisomerase inhibitors with potent antibacterial activities versus multidrug-resistant gram-positive and fastidious organism groups” (2007)

Assays:
[1] = test system: Enterococcus casseliflavus; assay: Antibacterial activity against Enterococcus casseliflavus; format: functional
Shigella flexneri = assay: Antibacterial activity against Shigella flexneri; format: functional
Outline: (§1)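 Broth microdilution MIC following CLSI guidelines, in cation-adjusted Mueller-Hinton broth, incubated at 35°C. Recent clinical isolates and reference strains, with identity confirmed by automated and standard microbiological methods. Results reported as MIC range, MIC50 and MIC90.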

Klebsiella aerogenes = assay: Antibacterial activity against Enterobacter aerogenes; format: functional; outline: as §1
Escherichia coli = assay: Antibacterial activity against Escherichia coli; format: functional; outline: as §1
[2] = test system: Peptoniphilus asaccharolyticus; assay: Antibacterial activity against Peptostreptococcus asaccharolyticus; format: functional
Outline: (§2)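 Anaerobic broth microdilution MIC following CLSI guidelines, in supplemented Brucella broth. Run in an anaerobe chamber under 5% CO2, 5% H2 and 90% N2 at 35°C, and read after 48 h. Reported as MIC range, MIC50 and MIC90.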

Streptococcus pneumoniae [3] = assay: Antibacterial activity against penicillin-susceptible Streptococcus pneumoniae; format: functional
Outline: (§3)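 Broth microdilution MIC per CLSI guidelines, incubated at 35°C. Cation-adjusted Mueller-Hinton broth for nonfastidious organisms and staphylococci. Streptococci tested in the same broth with 3% lysed horse blood. Anaerobes tested in supplemented Brucella broth inside an anaerobe chamber (5% CO2, 5% H2, 90% N2), read after 48 h. Strains were mainly recent clinical isolates with confirmed identity.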

Actinomyces sp. = assay: Antibacterial activity against Actinomyces sp.; format: functional
[4] = test system: Staphylococcus saprophyticus; assay: Antibacterial activity against Staphylococcus saprophyticus; format: functional; outline: as §1
Streptococcus pyogenes = assay: Antibacterial activity against Streptococcus pyogenes; format: functional
Outline: (§4)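 Broth microdilution MIC following CLSI guidelines, in cation-adjusted Mueller-Hinton broth with 3% lysed horse blood. Plates incubated at 35°C. Clinical isolates and reference strains, with identity confirmed by standard microbiological methods.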

Klebsiella pneumoniae = assay: Antibacterial activity against Klebsiella pneumoniae; format: functional; outline: as §1
Enterococcus faecalis [5] = assay: Antibacterial activity against VanA-resistant Enterococcus faecalis; format: functional; outline: as §3
Alloiococcus otitis = assay: Antibacterial activity against Alloiococcus otitidis; format: functional
Outline: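 MIC by broth microdilution following CLSI guidelines, in cation-adjusted Mueller-Hinton broth with 3% lysed horse blood. Incubated at 35°C and read after 48 h. Reported as MIC range, MIC50 and MIC90.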

Staphylococcus aureus [6] = assay: Antibacterial activity against oxacillin-resistant Staphylococcus aureus; format: functional; outline: as §3
Staphylococcus warneri = assay: Antibacterial activity against Staphylococcus warneri; format: functional; outline: as §1
Staphylococcus aureus [7] = assay: Antibacterial activity against oxacillin and levofloxacin-resistant Staphylococcus aureus; format: functional; outline: as §3
[8] = test system: Staphylococcus epidermidis; assay: Antibacterial activity against oxacillin-susceptible Staphylococcus epidermidis; format: functional
Outline: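 MIC by CLSI broth microdilution for nonfastidious organisms, in cation-adjusted Mueller-Hinton broth incubated at 35°C.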

Corynebacterium jeikeium = assay: Antibacterial activity against Corynebacterium jeikeium; format: functional
Outline: (§5)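 Broth microdilution MIC following CLSI guidelines, in cation-adjusted Mueller-Hinton broth containing 3% lysed horse blood, incubated at 35°C. Clinical isolates with identity confirmed. Reported as MIC range, MIC50 and MIC90.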

Enterococcus faecium [9] = assay: Antibacterial activity against VanB-resistant Enterococcus faecium; format: functional; outline: as §3
[10] = test system: Stenotrophomonas maltophilia; assay: Antibacterial activity against Stenotrophomonas maltophilia; format: functional; outline: as §1
Enterococcus faecalis [11] = assay: Antibacterial activity against Enterococcus faecalis; format: functional; outline: as §3
Staphylococcus aureus [12] = assay: Antibacterial activity against vancomycin-intermediate Staphylococcus aureus; format: functional; outline: as §3
Streptococcus pneumoniae [13] = assay: Antibacterial activity against levofloxacin-resistant Streptococcus pneumoniae; format: functional; outline: as §3
Citrobacter koseri = assay: Antibacterial activity against Citrobacter diversus; format: functional; outline: as §1
Proteus vulgaris = assay: Antibacterial activity against Proteus vulgaris; format: functional; outline: as §1
[14] = test system: Prevotella melaninogenica; assay: Antibacterial activity against Prevotella melaninogenica; format: functional; outline: as §2
Fusobacterium nucleatum = assay: Antibacterial activity against Fusobacterium nucleatum; format: functional; outline: as §2
Moraxella catarrhalis = assay: Antibacterial activity against beta-lactamase positive Moraxella catarrhalis; format: functional
Clostridioides difficile = assay: Antibacterial activity against Clostridium difficile; format: functional; outline: as §2
Prevotella sp. = assay: Antibacterial activity against Prevotella sp.; format: functional; outline: as §2
Bacteroides fragilis = assay: Antibacterial activity against Bacteroides fragilis; format: functional; outline: as §2
Streptococcus sanguinis = assay: Antibacterial activity against Streptococcus sanguis; format: functional; outline: as §4
Haemophilus influenzae = assay: Antibacterial activity against beta-lactamase negative Haemophilus influenzae; format: functional
Outline: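 Broth microdilution MIC following CLSI guidelines, in Haemophilus test medium at 35°C.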

Clostridium perfringens = assay: Antibacterial activity against Clostridium perfringens; format: functional; outline: as §3
Klebsiella oxytoca = assay: Antibacterial activity against Klebsiella oxytoca; format: functional; outline: as §1
Burkholderia cepacia = assay: Antibacterial activity against Burkholderia cepacia; format: functional; outline: as §1
Acinetobacter sp. = assay: Antibacterial activity against Acinetobacter sp.; format: functional; outline: as §1
Anaerococcus prevotii = assay: Antibacterial activity against Peptostreptococcus prevotii; format: functional; outline: as §2
Enterococcus faecium [15] = assay: Antibacterial activity against VanA-resistant Enterococcus faecium; format: functional; outline: as §3
Fusobacterium sp. = assay: Antibacterial activity against Fusobacterium sp.; format: functional; outline: as §2
Streptococcus pneumoniae [16] = assay: Antibacterial activity against penicillin-intermediate resistant Streptococcus pneumoniae; format: functional; outline: as §3
Shigella dysenteriae = assay: Antibacterial activity against Shigella dysenteriae; format: functional
Listeria monocytogenes = assay: Antibacterial activity against Listeria monocytogenes; format: functional; outline: as §5
Citrobacter freundii = assay: Antibacterial activity against Citrobacter freundii; format: functional; outline: as §1
Streptococcus pneumoniae [17] = assay: Antibacterial activity against penicillin-resistant Streptococcus pneumoniae; format: functional; outline: as §3
Enterococcus gallinarum = assay: Antibacterial activity against Enterococcus gallinarum; format: functional
Streptococcus agalactiae = assay: Antibacterial activity against Streptococcus agalactiae; format: functional; outline: as §5
Salmonella enteritidis = assay: Antibacterial activity against Salmonella enterica serovar Enteritidis; format: functional, Salmonella enterica subsp. enterica serovar Enteritidis; outline: as §1
Streptococcus viridans = assay: Antibacterial activity against Streptococcus viridans; format: functional; outline: as §4
[18] = test system: Staphylococcus haemolyticus; assay: Antibacterial activity against Staphylococcus haemolyticus; format: functional; outline: as §5

SMILES: C[C@H]1COc2c(N3CCN(C)CC3)c(F)cc3c(=O)c(C(=O)O)cn1c23.C[C@H]1COc2c(N3CCN(C)CC3)c(F)cc3c(=O)c(C(=O)O)cn1c23.O [LEVOFLOXACIN]
- MIC50 [1]: 2 µg/mL
- MIC90 [1]: 2 µg/mL
- MIC50 (Shigella flexneri): 0.03 µg/mL
- MIC90 (Shigella flexneri): 0.06 µg/mL
- MIC50 (Klebsiella aerogenes): 1 µg/mL
- MIC90 (Klebsiella aerogenes): 32 µg/mL
- MIC50 (Escherichia coli): 0.03 µg/mL
- MIC90 (Escherichia coli): 1 µg/mL
- MIC [2]: 0.125 µg/mL
- MIC50 (Streptococcus pneumoniae [3]): 0.5 µg/mL
- MIC90 (Streptococcus pneumoniae [3]): 1 µg/mL
- MIC (Actinomyces sp.): 0.25 µg/mL
- MIC50 [4]: 0.25 µg/mL
- MIC90 [4]: 0.5 µg/mL
- MIC50 (Streptococcus pyogenes): 0.5 µg/mL
- MIC90 (Streptococcus pyogenes): 2 µg/mL
- MIC50 (Klebsiella pneumoniae): 0.06 µg/mL
- MIC90 (Klebsiella pneumoniae): 0.5 µg/mL
- MIC (Enterococcus faecalis [5]): 16 µg/mL
- MIC50 (Alloiococcus otitis): 0.25 µg/mL
- MIC90 (Alloiococcus otitis): 0.25 µg/mL
- MIC50 (Staphylococcus aureus [6]): 8 µg/mL
- MIC90 (Staphylococcus aureus [6]): 8 µg/mL
- MIC (Staphylococcus warneri): 0.125 µg/mL
- MIC50 (Staphylococcus aureus [7]): 32 µg/mL
- MIC90 (Staphylococcus aureus [7]): 64 µg/mL
- MIC [8]: 0.25 µg/mL
- MIC50 (Corynebacterium jeikeium): 0.25 µg/mL
- MIC90 (Corynebacterium jeikeium): 0.5 µg/mL
- MIC (Enterococcus faecium [9]): 4 µg/mL
- MIC50 [10]: 1 µg/mL
- MIC90 [10]: 4 µg/mL
- MIC50 (Enterococcus faecalis [11]): 16 µg/mL
- MIC90 (Enterococcus faecalis [11]): 32 µg/mL
- MIC (Staphylococcus aureus [12]): 16 µg/mL
- MIC50 (Streptococcus pneumoniae [13]): 16 µg/mL
- MIC90 (Streptococcus pneumoniae [13]): 16 µg/mL
- MIC50 (Citrobacter koseri): 0.03 µg/mL
- MIC90 (Citrobacter koseri): 0.06 µg/mL
- MIC (Proteus vulgaris): 0.03 µg/mL
- MIC50 [14]: 1 µg/mL
- MIC90 [14]: 2 µg/mL
- MIC (Fusobacterium nucleatum): 0.03 µg/mL
- MIC50 (Moraxella catarrhalis): 0.03 µg/mL
- MIC90 (Moraxella catarrhalis): 0.06 µg/mL
- MIC50 (Clostridioides difficile): 0.5 µg/mL
- MIC90 (Clostridioides difficile): 0.5 µg/mL
- MIC50 (Prevotella sp.): 1 µg/mL
- MIC90 (Prevotella sp.): 2 µg/mL
- MIC50 (Bacteroides fragilis): 4 µg/mL
- MIC90 (Bacteroides fragilis): 32 µg/mL
- MIC50 (Streptococcus sanguinis): 1 µg/mL
- MIC90 (Streptococcus sanguinis): 1 µg/mL
- MIC50 (Haemophilus influenzae): 0.015 µg/mL
- MIC90 (Haemophilus influenzae): 0.03 µg/mL
- MIC90 (Clostridium perfringens): 0.5 µg/mL
- MIC50 (Klebsiella oxytoca): 0.06 µg/mL
- MIC90 (Klebsiella oxytoca): 2 µg/mL
- MIC50 (Burkholderia cepacia): 4 µg/mL
- MIC90 (Burkholderia cepacia): 16 µg/mL
- MIC50 (Acinetobacter sp.): 0.125 µg/mL
- MIC90 (Acinetobacter sp.): 16 µg/mL
- MIC (Anaerococcus prevotii): 0.125 µg/mL
- MIC50 (Enterococcus faecium [15]): 64 µg/mL
- MIC90 (Enterococcus faecium [15]): 64 µg/mL
- MIC (Fusobacterium sp.): 0.03 µg/mL
- MIC50 (Streptococcus pneumoniae [16]): 1 µg/mL
- MIC90 (Streptococcus pneumoniae [16]): 1 µg/mL
- MIC50 (Shigella dysenteriae): 0.03 µg/mL
- MIC90 (Shigella dysenteriae): 0.06 µg/mL
- MIC50 (Listeria monocytogenes): 1 µg/mL
- MIC90 (Listeria monocytogenes): 1 µg/mL
- MIC50 (Citrobacter freundii): 0.125 µg/mL
- MIC90 (Citrobacter freundii): 16 µg/mL
- MIC50 (Streptococcus pneumoniae [17]): 0.5 µg/mL
- MIC90 (Streptococcus pneumoniae [17]): 1 µg/mL
- MIC50 (Enterococcus gallinarum): 1 µg/mL
- MIC90 (Enterococcus gallinarum): 2 µg/mL
- MIC50 (Streptococcus agalactiae): 1 µg/mL
- MIC90 (Streptococcus agalactiae): 1 µg/mL
- MIC50 (Salmonella enteritidis): 0.03 µg/mL
- MIC90 (Salmonella enteritidis): 0.06 µg/mL
- MIC50 (Streptococcus viridans): 1 µg/mL
- MIC90 (Streptococcus viridans): 1 µg/mL
- MIC50 [18]: 0.25 µg/mL
- MIC90 [18]: 32 µg/mL
